Test results: ChEMBL document CHEMBL4229410, “Facile construction of fused benzimidazole-isoquinolinones that induce cell-cycle arrest and apoptosis in colorectal cancer cells” (Bioorg Med Chem, 2018)

Assays:
HT-29 [1] = experiment: Cell cycle arrest in human HT-29 cells assessed as accumulation at G2-phase at 50 uM after 48 hrs by propidium iodide staining based flow cytometry (reference value: 15.45%); format: functional
SW-620 [2] = experiment: Cell cycle arrest in human SW620 cells assessed as accumulation at S-phase at 75 uM after 48 hrs by propidium iodide staining based flow cytometry (reference value: 43.72%); format: functional
SW-620 [3] = experiment: Cell cycle arrest in human SW620 cells assessed as accumulation at G2-phase at 75 uM after 48 hrs by propidium iodide staining based flow cytometry (reference value: 14.08%); format: functional
SW-620 [4] = experiment: Induction of apoptosis in human SW620 cells assessed as live cells at 50 uM after 48 hrs by Annexin-V-FITC/propidium iodide staining based flow cytometry (reference value: 97.5%); format: functional
HT-29 [5] = experiment: Induction of apoptosis in human HT-29 cells assessed as live cells at 50 uM after 48 hrs by Annexin-V-FITC/propidium iodide staining based flow cytometry (reference value: 93.2%); format: functional
SW-620 [6] = experiment: Induction of apoptosis in human SW620 cells assessed as live cells at 75 uM after 48 hrs by Annexin-V-FITC/propidium iodide staining based flow cytometry (reference value: 97.5%); format: functional
HT-29 [7] = experiment: Induction of apoptosis in human HT-29 cells assessed as increase in PARP activation after 48 hrs by Western blot analysis; format: functional, cell-based
Method in brief: (§1)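 HT29 or SW620 cells were treated at 0, 25, 50 and 75 μM for 48 h and lysed in RIPA with protease and phosphatase inhibitors. Protein was quantified by BCA. 50 μg lysate was run on 8–15% SDS-PAGE and transferred to PVDF. Blocking was 5% BSA/TBST for 2 h; primary antibodies were applied overnight at 4 °C, then HRP secondary 1 h at room temperature.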

HT-29 [8] = experiment: Effect on total 4EBP1 expression in human HT-29 cells up to 75 uM after 48 hrs by Western blot analysis; format: ADME, cell-based; conditions: ht-29, 48 h; method in brief: as §1
[9] = biological target: T1, Tyrosine-protein kinase ABL1 (Homo sapiens, UniProt P00519); experiment: Inhibition of human phosphorylated ABL1 (S229 to K512 residues) expressed in mammalian expression system assessed as residual activity at 5 uM by KINOMEscan assay relative to control
[10] = biological target: Cyclin-dependent kinase 2 (Homo sapiens, UniProt P24941); experiment: Inhibition of full length human CDK2 (M1 to L298 residues) expressed in bacterial expression system assessed as residual activity at 5 uM by KINOMEscan assay relative to control
[11] = biological target: Epidermal growth factor receptor (Homo sapiens, UniProt P00533); experiment: Inhibition of partial length human EGFR (R669 to V1011 residues) expressed in bacterial expression system assessed as residual activity at 5 uM by KINOMEscan assay relative to control
[12] = biological target: Receptor tyrosine-protein kinase erbB-2 (Homo sapiens, UniProt P04626); experiment: Inhibition of human ERBB2 (K646 to V1225 residues) expressed in mammalian expression system assessed as residual activity at 5 uM by KINOMEscan assay relative to control
[13] = biological target: Mitogen-activated protein kinase 9 (Homo sapiens, UniProt P45984); experiment: Inhibition of full length human JNK2 (M1 to Q382 residues) expressed in mammalian expression system assessed as residual activity at 5 uM by KINOMEscan assay relative to control
[14] = biological target: Mitogen-activated protein kinase 10 (Homo sapiens, UniProt P53779); experiment: Inhibition of human JNK3 (V28 to Q422 residues) expressed in mammalian expression system assessed as residual activity at 5 uM by KINOMEscan assay relative to control
[15] = biological target: MAP kinase-activated protein kinase 2 (Homo sapiens, UniProt P49137); experiment: Inhibition of human MAPKAPK2 (V48 to D345 residues) expressed in bacterial expression system assessed as residual activity at 5 uM by KINOMEscan assay relative to control
[16] = biological target: Dual specificity mitogen-activated protein kinase kinase 1 (Homo sapiens, UniProt Q02750); experiment: Inhibition of full length human MEK1 (M1 to V393 residues) expressed in mammalian expression system assessed as residual activity at 5 uM by KINOMEscan assay relative to control
[17] = biological target: Mitogen-activated protein kinase 11 (Homo sapiens, UniProt Q15759); experiment: Inhibition of full length human p38beta (M1 to Q364 residues) expressed in bacterial expression system assessed as residual activity at 5 uM by KINOMEscan assay relative to control
[18] = biological target: Phosphatidylinositol 4,5-bisphosphate 3-kinase catalytic subunit alpha isoform (Homo sapiens, UniProt P42336); experiment: Inhibition of human PIK3CA (R108 to N1068 residues) expressed in mammalian expression system assessed as residual activity at 5 uM by KINOMEscan assay relative to control
SRSF protein kinase 3 = SRSF protein kinase 3 (Homo sapiens, UniProt Q9UPE1); experiment: Inhibition of human SRPK3 (P41 to P567 residues) expressed in bacterial expression system assessed as residual activity at 5 uM by KINOMEscan assay relative to control
[19] = biological target: Vascular endothelial growth factor receptor 2 (Homo sapiens, UniProt P35968); experiment: Inhibition of human VEGFR2 (R787 to P1253 residues) expressed in mammalian expression system assessed as residual activity at 5 uM by KINOMEscan assay relative to control
[20] = biological target: Serine/threonine-protein kinase 32C (Homo sapiens, UniProt Q86UX6); experiment: Inhibition of human YANK3 (M68 to G486 residues) expressed in bacterial expression system assessed as residual activity at 5 uM by KINOMEscan assay relative to control
[21] = biological target: T1, Tyrosine-protein kinase ABL1; experiment: Binding affinity to human non-phosphorylated ABL1 (S229 to K512 residues) expressed in mammalian expression system by KINOMEscan assay
[22] = biological target: Tyrosine-protein kinase receptor UFO (Homo sapiens, UniProt P30530); experiment: Binding affinity to human AXL (R497 to Y821 residues) expressed in bacterial expression system by KINOMEscan assay
[23] = biological target: Tyrosine-protein kinase JAK2 (Homo sapiens, UniProt O60674); experiment: Binding affinity to human JAK2 JH1 catalytic domain (A829 to G1132 residues) expressed in mammalian expression system by KINOMEscan assay
[24] = biological target: Mitogen-activated protein kinase kinase kinase 4 (Homo sapiens, UniProt Q9Y6R4); experiment: Binding affinity to human MAP3K4 (G1319 to E1608 residues) expressed in bacterial expression system by KINOMEscan assay
[25] = biological target: Hepatocyte growth factor receptor (Homo sapiens, UniProt P08581); experiment: Binding affinity to human MET (D1010 to S1367 residues) expressed in bacterial expression system by KINOMEscan assay
[26] = biological target: Mitogen-activated protein kinase 14 (Homo sapiens, UniProt Q16539); experiment: Binding affinity to full length human p38alpha (M1 to S360 residues) expressed in bacterial expression system by KINOMEscan assay
[27] = biological target: Serine/threonine-protein kinase pim-1 (Homo sapiens, UniProt P11309); experiment: Binding affinity to human PIM1 (A15 to K313 residues) expressed in bacterial expression system by KINOMEscan assay

CC(C)CN(C(=O)c1cccnc1)c1c2ccccc2c(=O)n2c1[nH]c1ccccc12
Activity (HT-29 [1]): 18.12%
Activity (SW-620 [2]): 38.82%
Activity (SW-620 [3]): 29.26%
Activity (SW-620 [4]): 81.7%
Activity (HT-29 [5]): 80.3%
Activity (SW-620 [6]): 76.7%
Activity (HT-29 [7]): Dose-dependent effect
Activity (HT-29 [8]): Non-Toxic
Activity [9]: 85%
Activity [10]: 97%
Activity [11]: 100%
Activity [12]: 97%
Activity [13]: 96%
Activity [14]: 95%
Activity [15]: 100%
Activity [16]: 91%
Activity [17]: 100%
Activity [18]: 100%
Activity (SRSF protein kinase 3): 98%
Activity [19]: 98%
Activity [20]: 99%
Kd [21]: ≥ 5 µM
Kd [22]: ≥ 5 µM
Kd [23]: ≥ 5 µM
Kd [24]: ≥ 5 µM
Kd [25]: ≥ 5 µM
Kd [26]: ≥ 5 µM
Kd [27]: ≥ 5 µM
